Compounds with a hit are over-represented: about 2.3% of the library has one in this group of screens.
ERp5 block = inhibitors of ERp5-driven insulin aggregation, primary screen, biochemical, turbidity, absorbance 650 nm, single point. 90 min. 0.05% of 350,000 active. AID 651711, 2012. inhibition, % at 9.99 µM;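 active = mean replicate inhibition above about 25%, with every replicate also reaching it, limit read from the data, passing the limit was not always enough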
Target sequence (Q15084 whole entry, looked up): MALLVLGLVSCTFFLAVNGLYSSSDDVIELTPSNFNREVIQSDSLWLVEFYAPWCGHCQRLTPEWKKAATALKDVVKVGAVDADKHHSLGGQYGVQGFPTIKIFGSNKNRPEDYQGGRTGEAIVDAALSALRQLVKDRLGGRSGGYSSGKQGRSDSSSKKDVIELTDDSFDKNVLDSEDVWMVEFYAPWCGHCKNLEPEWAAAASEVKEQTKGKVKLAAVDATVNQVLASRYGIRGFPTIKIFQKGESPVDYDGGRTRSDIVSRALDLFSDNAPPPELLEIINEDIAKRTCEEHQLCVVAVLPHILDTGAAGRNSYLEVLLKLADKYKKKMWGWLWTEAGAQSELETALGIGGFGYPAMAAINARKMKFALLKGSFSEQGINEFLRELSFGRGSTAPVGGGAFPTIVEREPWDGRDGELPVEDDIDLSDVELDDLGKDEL
F508del corr = F508del CFTR correction, initial screen, CFBE line, single point; 0.36% of 350,000 active; CFBE cells, YFP halide quenching; stimulated with forskolin plus potentiator P3; % fluorescence drop versus neutral controls; activity (quench increase), % at 7.58 µM;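 active = mean added fluorescence quench of at least 8% versus neutral control, with both replicates also reaching 8%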;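 also: cells transiently co-express mutant CFTR-F508del with the halide-sensitive YFP; corrector assay measuring rescue of mutant channel to the surface after 24 h compound exposure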
Cneo AK release = Cryptococcus neoformans cell lysis inducers, primary screen, AK release luminescence, single concentration | C. neoformans lysis, adenylate kinase release luminescence, 4 h; normalised: neutral wells 0, clomiphene wells 100 | lysis activity, % at 15 µM | 0.2% of 360,000 active | AID 651654, 2012;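 active = mean lysis activity across replicates of at least 80%, whatever share of replicates individually reach that level; inactive = mean lysis activity below 80%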
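Test system: log-phase Cryptococcus neoformans yeast cells. Input: 5 × 10^6 yeast cells/mL. Medium: fresh YPD growth medium. Doses: single dose. Incubation: static 4 h at 37 °C with compound, 1 h detection. Measured by: luminescent adenylate kinase detection reagent. Read-out: signal increase indicating cell lysis. Benchmarks: Clomiphene.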
PDI inh = inhibitors of human PDI, primary screen, biochemical, turbidity, single point, plate reader; 0.052% of 350,000 active; inhibition, % at 10 µM; AID 588391, 2011; PDI insulin aggregation turbidity, A650, 90 min;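 active = mean inhibition across replicates of 30% or more, whatever share of single replicates reach that level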
C2C12 statin = suppressors of statin myotoxicity in C2C12 myotubes, primary screen, cell-based, single point, plate reader. C2C12 myotubes + simvastatin, ATP luminescence, 48 h; scaled: DMSO 0, geranylgeraniol control 100. rescue of ATP level, % at 7.49 µM. 0.78% of 330,000 active;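 active = mean ATP rescue above about 67%, or every replicate alone reaching that limit, limit read from the data, passing the limit was not always enough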;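 also: myotubes were challenged with 10 µM simvastatin during compound exposure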
DENV2 CPE = inhibitors of DENV2 cytopathic effect, primary screen, cell-based, plate reader, single concentration | 1.7% of 350,000 active | CPE inhibition, % at 9.99 µM | AID 651640, 2012 | DENV2-infected cells, cytopathic effect rescue; in the data active = CPE inhibition above about 20%, passing the limit was not always enough; tested in BHK-21 cells
Hits are given with their value.

Results for COc1ccc(NC(=O)Nc2ccc3c(c2)C(=O)N([C@H](C)CO)C[C@H](C)[C@H](CN(C)C(=O)Nc2ccc(OC)cc2)OCCCC[C@H](C)O3)cc1 ?
ERp5 block: inactive; F508del corr: inactive; Cneo AK release: inactive; DENV2 CPE: inactive

What do the screens show for `CSc1ccc(-c2nc(CSCC(=O)N3CCOCC3)c(C)o2)cc1`?
ERp5 block: inactive; Cneo AK release: inactive; PDI inh: inactive; C2C12 statin: inactive

How did COc1ccc(NC(=O)Nc2ccc3c(c2)C(=O)N([C@H](C)CO)C[C@H](C)[C@H](CN(C)C(=O)NC(C)C)OCCCC[C@H](C)O3)cc1 do in these assays?
ERp5 block: inactive; F508del corr: inactive; Cneo AK release: inactive; DENV2 CPE: 33

What do the screens show for `CCC(=O)N1[C@@H](CO)[C@H](c2ccc(-c3ccccc3OC)cc2)C12CN(C(C)=O)C2`?
ERp5 block: inactive; F508del corr: inactive; DENV2 CPE: inactive

How did CN(C)CC(=O)N1[C@H](C#N)[C@H](c2ccc(-c3cccc(C(=O)N(C)C)c3)cc2)[C@@H]1CO do in these assays?
ERp5 block: inactive; F508del corr: inactive; Cneo AK release: inactive; C2C12 statin: inactive; DENV2 CPE: inconclusive

Results for O=C(CN1CCN(S(=O)(=O)c2ccc(F)c(Cl)c2)CC1)N1CCc2ccccc2C1 ?
ERp5 block: inactive; F508del corr: 16; Cneo AK release: inactive; PDI inh: inactive; C2C12 statin: inactive; DENV2 CPE: inactive

Results for C[C@@H]1CN([C@@H](C)CO)C(=O)Cc2cc(NC(=O)Cc3ccccc3)ccc2O[C@@H]1CN(C)C(=O)Nc1ccc(C(F)(F)F)cc1 ?
ERp5 block: 37; F508del corr: inactive; Cneo AK release: inactive; C2C12 statin: inactive; DENV2 CPE: inactive

How did O=C([C@H]1[C@H](CO)[C@H]2Cn3c(ccc(-c4ccccc4F)c3=O)[C@@H]1N2C(=O)C1CC1)N1CCCCC1 do in these assays?
ERp5 block: inactive; F508del corr: inactive; Cneo AK release: inactive; C2C12 statin: inactive; DENV2 CPE: inactive

How did CCCCOCCCNC(=O)C[C@@H]1C[C@@]2(C(=O)OC)CC(C)(C)CC=C2N(Cc2ccc3c(c2)OCO3)C1=O do in these assays?
ERp5 block: inactive; F508del corr: inactive; DENV2 CPE: 28

What do the screens show for `CCCC(=O)Nc1nc(C)c(-c2csc(Nc3ccccc3OC)n2)s1`?
ERp5 block: inactive; F508del corr: inactive; Cneo AK release: inactive; PDI inh: inactive; C2C12 statin: inactive; DENV2 CPE: inactive

Results for CN(C)C(=O)C[C@H]1C[C@H]2c3cc(NS(C)(=O)=O)ccc3O[C@H]2[C@H](CO)O1 ?
ERp5 block: 68; F508del corr: inactive; Cneo AK release: inactive; C2C12 statin: inactive; DENV2 CPE: inactive

Results for CSCCC(NC(=O)c1ccco1)C(=O)NCC1CCCO1 (stereo not given) ?
ERp5 block: inactive; F508del corr: inactive; Cneo AK release: inactive; PDI inh: inactive; C2C12 statin: inactive; DENV2 CPE: 67

What do the screens show for `Cc1ccc(S(=O)(=O)Nc2ccc3c(c2)C(=O)N([C@H](C)CO)C[C@@H](C)[C@H](CN(C)S(=O)(=O)c2ccc(Cl)cc2)O3)cc1`?
ERp5 block: inactive; F508del corr: inactive; DENV2 CPE: 43.0

What do the screens show for `C[C@@H]1CCCCO[C@@H](CN(C)C(=O)Nc2ccc(F)cc2)[C@H](C)CN([C@H](C)CO)C(=O)c2cc(NS(=O)(=O)c3cccs3)ccc2O1`?
ERp5 block: inactive; F508del corr: inactive; Cneo AK release: inactive; DENV2 CPE: inactive

How did Nc1sc(-c2ccccc2)cc1C(=O)NCCN1CCOCC1 do in these assays?
ERp5 block: inactive; F508del corr: inactive; DENV2 CPE: 26

What do the screens show for `Cc1cccc(NC(=O)CSc2nccn2C)c1`?
PDI inh: inactive

Results for CO[C@H]1CN(C)C(=O)c2cc(NC(=O)c3ccc(Oc4ccccc4)cc3)ccc2OC[C@H](C)NC[C@@H]1C ?
ERp5 block: inactive; F508del corr: inactive; Cneo AK release: inactive; C2C12 statin: inactive; DENV2 CPE: inactive

What do the screens show for `O=C(CSc1nc2nn(-c3ccccc3)c(=O)c-2c2n1CCCCC2)c1ccc(O)c(O)c1`?
Cneo AK release: inactive; PDI inh: 53; C2C12 statin: inactive

Results for Cc1ccc(C(=O)C(C(=O)/C=C/c2ccccc2)=C2SCCCS2)cc1 ?
Cneo AK release: inactive; PDI inh: inactive; C2C12 statin: 113

Results for C[C@H]1CN([C@@H](C)CO)C(=O)c2cccc(NC(=O)C3CC3)c2O[C@H]1CN(C)C(=O)NC1CCCCC1 ?
ERp5 block: inactive; F508del corr: inactive; Cneo AK release: inactive; C2C12 statin: inactive; DENV2 CPE: inactive

Results for COc1ccccc1-c1ccc2n(c1=O)C[C@H]1[C@H](CO)[C@@H](C(=O)Nc3nccs3)N(CC3CC3)[C@@H]21 ?
ERp5 block: inactive; F508del corr: inactive; Cneo AK release: inactive; C2C12 statin: inactive; DENV2 CPE: inactive

How did COc1ccccc1CN1CC(C(=O)N(C)CCCn2nc(C)cc2C)CCC1=O (stereo not given) do in these assays?
ERp5 block: inactive; F508del corr: inactive; Cneo AK release: inactive; PDI inh: inactive; DENV2 CPE: 52

What do the screens show for `Cc1noc(C)c1NC(=O)N(C)C[C@@H]1Oc2ccc(NS(C)(=O)=O)cc2CC(=O)N([C@H](C)CO)C[C@@H]1C`?
F508del corr: inactive; Cneo AK release: inactive; C2C12 statin: inactive; DENV2 CPE: inactive

What do the screens show for `N#Cc1ncn(C2OC(CO)C(O)C2O)c1N` (stereo not given)?
ERp5 block: inactive; F508del corr: 10.0; PDI inh: inactive; DENV2 CPE: inactive

How did O=c1c2c([nH]c3ccccc13)CCCC2 do in these assays?
Cneo AK release: inactive; PDI inh: inactive; C2C12 statin: 98.5

What do the screens show for `Cc1cccc(NC(=O)C2CCCN2C(=O)OCC(C)C)c1C` (stereo not given)?
ERp5 block: inactive; Cneo AK release: inactive; PDI inh: inactive; C2C12 statin: 91

Assay outcomes from PubChem BioAssay.
